Reference: ChEMBL document CHEMBL4513216, “Probing the Open Global Health Chemical Diversity Library for Multistage-Active Starting Points for Next-Generation Antimalarials” (ACS Infect Dis, 2020)

Assay: Toxicity liver stage against HepG2, at 10uM
Format: cell-based
Parameters: test concentration 10 uM, cell line HepG2-A16-CD81EGFP
Conditions: human, HepG2-A16-CD81EGFP cells; read-out: INHIBITION
Method in brief: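 Uninfected HepG2-A16-CD81EGFP cells, 3 × 10^3 per well, 1536-well, plated on prespotted compound at 10 μM final, parasite-free screening media added to match infected plates; puromycin 10 μM positive, DMSO 0.5% negative; run in parallel with 48 h PbLuc assay at 37 °C, 5% CO2; viability by CellTiter-Glo luminescence, normalized to controls.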

Compound | cytotoxicity at 10 µM [%]
COc1cccc2c3c(c(=O)[nH]c12)CCC(C)(C)O3 | -1.43
O=C(NCC(O)c1ccccc1)Nc1cccs1 (stereo unspecified) | 8.25
O=c1ncn(-c2ccc(F)cc2)c2ncccc12 | 0.946
Cc1nc2ccccc2c(=O)n1Cc1nnnn1C1CC1 | -13.8
CC(C)N1CCN2C(=O)N(C3CCCCC3)C[C@H]2C1 | 1.2
Cc1ccc(-c2noc([C@@H]3C[C@H](NC(=O)CC(C)(C)C)CN3C)n2)cc1 | 7.35
Cn1nnnc1SCC(=O)N1CCN(C(=O)C2CC2c2cccs2)CC1 (stereo unspecified) | 8.58
O=C(CC1CCCCC1)N1CCOCC1CO (stereo unspecified) | -0.779
CC(C)c1nnc(C2CCN(CC(=O)Nc3cccnc3)CC2)o1 | -5.92
O=C(Nc1cnn(C2CCOCC2)c1)c1ccc2c(c1)OCO2 | 3.07
Cc1ccsc1C(=O)N1CC2CC1(C(=O)NCc1ccco1)C2 | -6.43
CC1c2ncc(COCC3CCOCC3)n2CCN1S(C)(=O)=O (stereo unspecified) | 3.11
Cc1cccc(N2CC[C@@H]3[C@@H](CO[C@H]3CNS(C)(=O)=O)C2)n1 | 3.62
CC(C)NC(=O)C1CN(C(=O)c2cccs2)CC12CCOCC2 (stereo unspecified) | -3.59
c1ccc(-c2ncc3c(n2)C2(CCN(c4ncccn4)C2)COC3)cc1 (stereo unspecified) | 1.36
Cn1cc(C2CC3(CCN(C(=O)c4cccs4)CC3)NC2=O)cn1 (stereo unspecified) | 1.27
CO[C@H]1CN(C(=O)c2ccc(C)o2)[C@@H]2CCCO[C@H]12 | -153
CNc1oc(-c2cc(S(=O)(=O)N3CCCC3)c(C)o2)nc1C#N | 5.08
COc1cccc(C2CC(=O)Nc3c2cnn3C(C)(C)C)c1 (stereo unspecified) | -8.54
COCCN1C(=O)CCC12CCN(C(=O)NC(C)C)CC2 | 4.45
O=C(c1ccc[nH]1)N1C[C@H](OCc2cccnc2)[C@H]2COC[C@H]21 | -10.4
CCS(=O)(=O)Nc1ccn(Cc2c(F)cccc2Cl)n1 | 7.77
COc1cc(CC2CC(c3ccc4c(c3)OCO4)=NO2)cc2c1OCO2 (stereo unspecified) | 0.69

Compound | cytotoxicity at 10 µM [%]
O=C(CCc1ccccc1F)NC1CCCN(c2ccccn2)C1 (stereo unspecified) | 2.21
c1ccc(Oc2nccnc2C2CCN(C3CCOCC3)CC2)cc1 | 4.38
Cc1nccc(C2CCCN(C(=O)c3cncnc3)C2)n1 (stereo unspecified) | 4.1
CCOC(=O)c1n[nH]cc1-c1cncn1CCn1nc(C)c(Cl)c1C | -15.1
NC(=O)CN1CCCC(c2nccnc2Oc2cccc(F)c2)C1 (stereo unspecified) | -17.1
Cc1cccc(CC(=O)NC2CCN(C(=O)NC(C)(C)C)CC2)c1 | -10.4
Cn1ccnc1CN1CCCN(C(=O)C2(C#N)CCCCC2)CC1 | -2.84
Cc1ccn(Cc2nc(C(C)OCC(C)C)no2)c(=O)c1 (stereo unspecified) | 5.56
CCC(C)(O)CNc1ccc(S(=O)(=O)C(F)F)cc1 (stereo unspecified) | 12.2
CCC(CNS(=O)(=O)c1cccc(C(=O)OC)c1)N1CCCC1 (stereo unspecified) | -8.93
CCOCCC(=O)Nc1cccc(Cl)c1C(N)=O | -8.59
CCc1cnc(C(C)NC(=O)N2CCCN(CC(F)F)CC2)s1 (stereo unspecified) | -0.423
CCn1cc(C(=O)NCC(C)(CC)N2CCOCC2)c2ccccc21 (stereo unspecified) | 6.13
CC(NC(=O)Nc1cccnc1N1CCOCC1)c1ccccc1 (stereo unspecified) | 2.83
Cc1ccc(CNC(=O)NC2CCC(O)CC2)c(N2CCCC2)c1 (stereo unspecified) | -16.4
O=C(NCc1ccnc(OCC2CC2)c1)C1Cc2ccccc2O1 (stereo unspecified) | -0.483
CN1CCN(C(=O)c2cccn2C)c2ccccc2C1 | 7.28
Cc1cc(F)cc2c(N3CCS(=O)(=O)CC3)c(C#N)cnc12 | -16.7
CCc1nsc(N2CCN(C(=O)COc3ccccc3)CC2)n1 | -3.49
CC1CCCCN1C(=O)Cn1cc(I)cn1 (stereo unspecified) | 0.687
Cc1cccc(-c2noc(CN3CCC(c4ccn[nH]4)CC3)n2)c1 | 4.13
Cc1cc(CN2CCc3cncnc3C2)on1 | 4.13
CCNC(=O)C1CCN(Cn2nc(-c3ccccc3)oc2=O)CC1 | 11.5

Compound | cytotoxicity at 10 µM [%]
CC(C)NC(=O)c1nnn(-c2ccc(F)cc2)c1C1CC1 | 12.1
Cc1ccnc(N2CCC(NCCOc3ccccc3)CC2)n1 | -1.21
Cc1cnc(CN(Cc2ccc(C#N)cc2F)C2CCN(C)C2)o1 (stereo unspecified) | 0.172
CC(C)n1cc2cc(NC(=O)Cn3cnnn3)ccc2n1 | -138
Cc1cc(NC(C)C(=O)NCc2ccccc2)nc(-c2ccncc2)n1 (stereo unspecified) | 0.563
CS(=O)(=O)CCCOc1cccc(-n2cccn2)c1 | -9.22
C1CCN(CCOC2CCNCC2)C1 | 6.59
O=C(NCC1(c2cccc(F)c2)CC1)N1CCC2(CCOC2)C1 (stereo unspecified) | 2.82
CN(Cc1cccs1)c1cc(N2CCCC2CO)ncn1 (stereo unspecified) | 1.26
CS(=O)(=O)c1cccc(S(=O)(=O)NC(=O)CCC2CCCCC2)c1 | 0.848
CCCSCC(=O)Nc1ncn(CC(=O)N2CCCCCC2)n1 | -3.91
Cn1cccc1C1CCCN1Cc1noc(C(C)(C)C)n1 (stereo unspecified) | -4.4
O=S(=O)(CC1CCCCC1)NCc1ccnc(O)c1 | 6.54
CCOCCCC(=O)NCCC(=O)N1CCN(c2ccccn2)CC1 | -4.76
CC1CN(C)c2ccccc2CN1C(=O)CSc1ccncc1 (stereo unspecified) | -12.6
CN(C)C1CCN(C(=O)c2n[nH]c3c2CCN(CC2CCC2)C3)CC1 | 3.48
CCn1cc2c(n1)C(COC)CN(C(=O)CCOc1ccccc1)C2 (stereo unspecified) | 0.234
CCC[C@H]1CN(CCCO)C[C@@H]1NC(=O)Cn1cc(C)cn1 | 1.39
Cc1nc[nH]c1C(=O)N1CCC2(CC1)CN(CCN(C)C)C(=O)O2 | 4.54
Cc1ccccc1NC(=O)CNC(C)COc1ccccc1 (stereo unspecified) | -0.264
CN(CC1CCCCO1)c1nc2c(cc1C(N)=O)CCC2 (stereo unspecified) | -5.64
O=C1NCCN1CCNc1cc(-c2ccccc2)nc2ccnn12 | -10.7
NS(=O)(=O)CCCC(=O)N1CCC2(CC1)c1ccccc1CC2O (stereo unspecified) | 4.71

Compound | cytotoxicity at 10 µM [%]
O=C(CCc1cc2n(n1)CCCNC2)N1CCC(N2CCOC2=O)CC1 | 6.05
Nc1ncc(C(=O)N2CCC3(CCCO3)CC2)c(-c2ccccc2)n1 | -156
Cc1cc(C(=O)N2CCC(c3nnc(Cn4ccnc4)n3C)CC2)cs1 | -114
O=C(NCC1=CCCCC1)C(c1cccnc1)N1CCCC1 (stereo unspecified) | -3.78
CC(=O)CCC(=O)N1CCC2(CC1)N=C(CCC(C)C)NC2=O | -7.14
Cc1ccc2c(c1)SCC(=O)N2CC(=O)N1CCCC1c1cc(C)no1 (stereo unspecified) | 8.32
CC(C)CN1CCN(S(=O)(=O)c2cn(C)cn2)[C@H]2CS(=O)(=O)C[C@H]21 | -4.07
CCN1CCN(S(=O)(=O)N2CCc3ccccc3C2)[C@H]2CS(=O)(=O)C[C@H]21 | -4
c1ccc(-c2noc(CCNC3CCOC4(CCOCC4)C3)n2)nc1 (stereo unspecified) | -6.5
CC(C)N1CC(c2ncc(-c3ccc4c(c3)OCCO4)[nH]2)CC1=O (stereo unspecified) | 0.166
Cc1nc2ccccc2n1Cc1cc(C(=O)N(C)C2CCOC2)n[nH]1 (stereo unspecified) | 4.91
CCCc1cnc(C)nc1N1CCC(F)(F)CC1 | 7.46
CCc1ccccc1OCCCN(C)C(=O)C1CCCN1C(N)=O (stereo unspecified) | 0.369
O=C(CCN1CCOCC1)N1CCC(Cc2ccc(CO)cc2)C1 (stereo unspecified) | -9.47
CCc1cnc(C)nc1NCCc1nc(N)cc(O)n1 | -0.264
Cc1nc(CNC(=O)CC2C(=O)NCCN2CCC(C)C)n[nH]1 (stereo unspecified) | -4.44
CCc1cc(CN(C)C(=O)c2cnon2)on1 | 9.83
Cc1c(Cl)c(C(=O)N2CC[C@H](N3CCOCC3)[C@H](CCCO)C2)nn1C | -148
CCN1CC(C(=O)N2CCC(Oc3ccccc3C)CC2)CC1=O (stereo unspecified) | -12.1
Cc1ccc(NC2CCN(C(=O)c3ccncc3)CC2)nn1 | 8.85
CC(Cn1cccn1)NC(=O)Nc1nncs1 (stereo unspecified) | -1.86
CCCc1cc(C(=O)NCCN2CCCS2(=O)=O)[nH]n1 | -7.13
CC(=O)N1CCCN(C(=O)NCc2cccnc2OC(C)C)CC1 | -5.5

Compound | cytotoxicity at 10 µM [%]
Clc1ccc(-c2nnc(CNCCn3cccn3)o2)c(Cl)c1 | -4.86
CCOc1ccc(C#N)cc1NCC(=O)OC | -19.2
Cc1nc(C)n(CC2CCCN2CCC(=O)NC2CCCC2)n1 (stereo unspecified) | -10.4
c1ccc(-c2nc(CN3CCn4c(nnc4C4CC4)C3)co2)cc1 | -2.18
COc1c(C2CCCN2Cc2noc(C)n2)c(C)nn1C (stereo unspecified) | -12.5
CCN(CCC1CCN(C(=O)NCc2nncn2CC)CC1)CC1CC1 | -2.75
Cc1ccc(C(=O)Nc2ccc(S(=O)(=O)/N=C3\CCCN3C)cc2)s1 | 0.174
CCOc1ncccc1C(=O)NC1CCCN(c2ncccn2)C1 (stereo unspecified) | -23.5
CC(C)c1cc(NC(=O)c2ccc(NC3CC3)nc2)[nH]n1 | -8.9
CC(C)(C)NC[C@@H]1CCC[C@@H]2CN(Cc3csnn3)C[C@@H]21 | -134
CC(C)CN1C[C@@H]2C(=O)N(C)C3(CCN(C(=O)C(C)C)CC3)[C@@H]2C1 | 6.88
CN(C)CCN1C(=O)CCC12CCCN(C(=O)c1cccnc1)CC2 (stereo unspecified) | -6.78
CNC(=O)c1cc2c(nc1NCC(C)C)CCN(c1ccncn1)CC2 | 7.95
CCC(=O)N1CCC2(CC1)C(=O)N(Cc1cccnc1)CCN2C | 2.17
COC1COC2(CCN(Cc3ccccc3Cl)CC2)C1 (stereo unspecified) | -14.1
CCN(C)c1ncnc2c1CCN(Cc1nccs1)CC2 | -2.46
CN1CCN(C[C@@H]2OC[C@H]3CN(CCc4ccccc4)CC[C@H]32)CC1 | 8.84
O=c1ccc2c([nH]1)CCC(NCc1ccc3c(c1)OCO3)C2 (stereo unspecified) | 6.69
O=C(CSc1ccccn1)N1C[C@@H]2CC[C@H]1CN(Cc1cscn1)C2 | 1.93
